# According to ChEMBL document CHEMBL1255417, “Correlation between in vitro activity of posaconazole and in vivo efficacy against Rhizopus oryzae infection in mice” (Antimicrob Agents Chemother, 2010):
# Calls of active or inactive are those of the source. The rule behind the calls is not given here.
# Legend:
# Rhizopus arrhizus [1] = assay: Antifungal activity against drug-intermediate Rhizopus oryzae UTHSC 05-3032 infected in OF1 mouse assessed as reduction in kidney fungal load at 10-30 mg/kg, po bid treated 24 hrs after fungal infection; type: functional, organism-based
# How it was run: (§1)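 Tissue burden in immunosuppressed male OF1 mice, using cyclophosphamide 200 mg/kg i.p. plus 5-fluorouracil 150 mg/kg i.v. on day −1. Mice received 2 × 10^4 CFU i.v. by tail vein, then oral gavage at 10, 20 or 30 mg/kg BID from 24 h post-challenge, with ceftazidime cover; untreated controls. Groups of 10 were killed on day 4. Kidneys and brains were homogenized in 2 ml saline, serially diluted 10-fold, plated on PDA and counted after 24 h at 35°C.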
# Rhizopus arrhizus [2] = assay: Antifungal activity against drug-susceptible Rhizopus oryzae UTHSC 06-4133 at 5 ug by disk diffusion assay; type: functional; conditions: read-out: DIZ
# How it was run: (§2)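 Neo-Sensitabs tablet diffusion on Mueller-Hinton agar, run per the mould guidelines. Tablets are 9 mm in diameter and carry 5 ug posaconazole. The read-out is the inhibition zone diameter in mm.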
# Rhizopus arrhizus [3] = assay: Antifungal activity against drug-susceptible Rhizopus oryzae UTHSC 05-1817 at 5 ug by disk diffusion assay; type: functional; conditions: read-out: DIZ
# How it was run: (§3)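 Neo-Sensitabs tablet diffusion on Mueller-Hinton agar, following guidelines for molds; 9 mm tablets containing 5 µg posaconazole; inhibition zone diameter measured in mm; zone breakpoints applied at 24 h.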
# Rhizopus arrhizus [4] = assay: Antifungal activity against drug-susceptible Rhizopus oryzae UTHSC 04-443 after 24 to 48 hrs; type: functional
# How it was run: (§4)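 Minimum fungicidal concentration: 20 µl from each microdilution well showing complete inhibition (optically clear) plated on potato dextrose agar, incubated 35°C for 24 to 48 h; MFC taken as lowest drug concentration giving no growth.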
# Rhizopus arrhizus [5] = assay: Antifungal activity against drug-susceptible Rhizopus oryzae UTHSC 04-1613 at 5 ug by disk diffusion assay; type: functional; conditions: read-out: DIZ; how it was run: as §3
# Rhizopus arrhizus [6] = assay: Antifungal activity against drug-intermediate Rhizopus oryzae UTHSC 07-365 infected in OF1 mouse assessed as reduction in brain fungal load at 10-30 mg/kg, po bid treated 24 hrs after fungal infection; type: functional, organism-based; how it was run: as §1
# Rhizopus arrhizus [7] = assay: Antifungal activity against drug-susceptible Rhizopus oryzae UTHSC 03-2970 at 5 ug by disk diffusion assay; type: functional; conditions: read-out: DIZ
# How it was run: (§5)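 Neo-Sensitabs tablet diffusion on Mueller-Hinton agar, following the guidelines for molds. Tablets were 9 mm in diameter and held 5 µg of drug. The read-out was inhibition zone diameter in mm.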
# Rhizopus arrhizus [8] = assay: Antifungal activity against drug-susceptible Rhizopus oryzae UTHSC 04-1220 at 5 ug by disk diffusion assay; type: functional; conditions: read-out: DIZ; how it was run: as §3
# Rhizopus arrhizus [9] = assay: Antifungal activity against drug-susceptible Rhizopus oryzae UTHSC 02-439 after 24 to 48 hrs; type: functional
# Rhizopus arrhizus [10] = assay: Antifungal activity against drug-susceptible Rhizopus oryzae UTHSC 03-3110 by broth microdilution method; type: functional
# How it was run: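 CLSI broth microdilution for filamentous fungi (M38-A2); MIC recorded in µg/ml against clinical isolates; breakpoints applied at 24 h.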
# Rhizopus arrhizus [11] = assay: Antifungal activity against drug-susceptible Rhizopus oryzae UTHSC 05-1679 at 5 ug by disk diffusion assay; type: functional; conditions: read-out: DIZ; how it was run: as §3
# Rhizopus arrhizus [12] = assay: Antifungal activity against drug-susceptible Rhizopus oryzae UTHSC 06-3913 at 5 ug by disk diffusion assay; type: functional; conditions: read-out: DIZ; how it was run: as §2
# Rhizopus arrhizus [13] = assay: Antifungal activity against drug-susceptible Rhizopus oryzae UTHSC 02-2882 at 5 ug by disk diffusion assay; type: functional; conditions: read-out: DIZ; how it was run: as §5
# Rhizopus arrhizus [14] = assay: Antifungal activity against drug-susceptible Rhizopus oryzae UTHSC 02-439 by broth microdilution method; type: functional
# How it was run: (§6)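 Broth microdilution MIC in µg/ml, run per the CLSI (formerly NCCLS) guideline for filamentous fungi, M38-A2.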
# Rhizopus arrhizus [15] = assay: Antifungal activity against drug-susceptible Rhizopus oryzae UTHSC 06-1301 after 24 to 48 hrs; type: functional
# How it was run: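 Minimum fungicidal concentration taken from the broth microdilution plates. From each well with complete inhibition (optically clear), 20 ul is plated on potato dextrose agar. Plates are incubated at 35°C for 24 to 48 h. The MFC is the lowest drug concentration giving no growth.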
# Rhizopus arrhizus [16] = assay: Antifungal activity against drug-susceptible Rhizopus oryzae infected in OF1 mouse assessed as mouse survival at 30 mg/kg, po bid treated 24 hrs after fungal infection; type: functional
# Rhizopus arrhizus [17] = assay: Antifungal activity against drug-susceptible Rhizopus oryzae UTHSC 05-2975 after 24 to 48 hrs; type: functional; how it was run: as §4
# Rhizopus arrhizus [18] = assay: Antifungal activity against drug-intermediate Rhizopus oryzae UTHSC 05-3032 by broth microdilution method; type: functional; how it was run: as §6
# Rhizopus arrhizus [19] = assay: Antifungal activity against drug-susceptible Rhizopus oryzae UTHSC 06-731 by broth microdilution method; type: functional
# Rhizopus arrhizus [20] = assay: Antifungal activity against drug-intermediate Rhizopus oryzae UTHSC 05-114 at 5 ug by disk diffusion assay; type: functional; conditions: read-out: DIZ; how it was run: as §5
# Rhizopus arrhizus [21] = assay: Antifungal activity against drug-intermediate Rhizopus oryzae UTHSC 03-3165 after 24 to 48 hrs; type: functional
# Rhizopus arrhizus [22] = assay: Antifungal activity against drug-susceptible Rhizopus oryzae UTHSC 05-1502 after 24 to 48 hrs; type: functional; how it was run: as §4
compound,measurement,setting,value
CC[C@@H]([C@H](C)O)n1ncn(-c2ccc(N3CCN(c4ccc(OC[C@@H]5CO[C@@](Cn6cncn6)(c6ccc(F)cc6F)C5)cc4)CC3)cc2)c1=O [POSACONAZOLE],Activity,Rhizopus arrhizus [1],inactive
same,zone of inhibition at 5 µg/disc,Rhizopus arrhizus [2],23 mm
same,zone of inhibition at 5 µg/disc,Rhizopus arrhizus [3],25 mm
same,MFC,Rhizopus arrhizus [4],1 µg/mL
same,zone of inhibition at 5 µg/disc,Rhizopus arrhizus [5],22 mm
same,Activity,Rhizopus arrhizus [6],inactive
same,zone of inhibition at 5 µg/disc,Rhizopus arrhizus [7],20 mm
same,zone of inhibition at 5 µg/disc,Rhizopus arrhizus [8],20 mm
same,MFC,Rhizopus arrhizus [9],0.5 µg/mL
same,MIC,Rhizopus arrhizus [10],1 µg/mL
same,zone of inhibition at 5 µg/disc,Rhizopus arrhizus [11],18 mm
same,zone of inhibition at 5 µg/disc,Rhizopus arrhizus [12],20 mm
same,zone of inhibition at 5 µg/disc,Rhizopus arrhizus [13],22 mm
same,MIC,Rhizopus arrhizus [14],0.25 µg/mL
same,MFC,Rhizopus arrhizus [15],1 µg/mL
same,Activity,Rhizopus arrhizus [16],30%
same,MFC,Rhizopus arrhizus [17],2 µg/mL
same,MIC,Rhizopus arrhizus [18],2 µg/mL
same,MIC,Rhizopus arrhizus [19],0.5 µg/mL
same,zone of inhibition at 5 µg/disc,Rhizopus arrhizus [20],15 mm
same,MFC,Rhizopus arrhizus [21],16 µg/mL
same,MFC,Rhizopus arrhizus [22],1 µg/mL
